# A selection: hits, their analogues and other compounds. The true share with any hit is near 2%.
# PvdQ acylase = P. aeruginosa PvdQ acylase inhibitors, primary screen, biochemical, fluorescence, plate reader and imaging, single point; inhibition, % at 10 µM; 0.063% of 340,000 active; purified PvdQ acylase; PvdQ acylase [Pseudomonas aeruginosa LESB58]; in the data active = inhibition above about 30%, passing the limit was not always enough;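 also: 0% = vehicle neutral wells and 100% = reference inhibitor wells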
# PLC-gamma1 inh = PLC-gamma1 enzyme inhibitors, primary screen, biochemical, fluorescence, purified enzyme; 1-phosphatidylinositol 4,5-bisphosphate phosphodiesterase gamma-1 (Homo sapiens), P19174; fluorogenic substrate; inhibition, % at 12.2 µM; 0.84% of 370,000 active; AID 720700, 2013; in the data active = inhibition above about 9.5%
# Target sequence (P19174 whole entry, looked up): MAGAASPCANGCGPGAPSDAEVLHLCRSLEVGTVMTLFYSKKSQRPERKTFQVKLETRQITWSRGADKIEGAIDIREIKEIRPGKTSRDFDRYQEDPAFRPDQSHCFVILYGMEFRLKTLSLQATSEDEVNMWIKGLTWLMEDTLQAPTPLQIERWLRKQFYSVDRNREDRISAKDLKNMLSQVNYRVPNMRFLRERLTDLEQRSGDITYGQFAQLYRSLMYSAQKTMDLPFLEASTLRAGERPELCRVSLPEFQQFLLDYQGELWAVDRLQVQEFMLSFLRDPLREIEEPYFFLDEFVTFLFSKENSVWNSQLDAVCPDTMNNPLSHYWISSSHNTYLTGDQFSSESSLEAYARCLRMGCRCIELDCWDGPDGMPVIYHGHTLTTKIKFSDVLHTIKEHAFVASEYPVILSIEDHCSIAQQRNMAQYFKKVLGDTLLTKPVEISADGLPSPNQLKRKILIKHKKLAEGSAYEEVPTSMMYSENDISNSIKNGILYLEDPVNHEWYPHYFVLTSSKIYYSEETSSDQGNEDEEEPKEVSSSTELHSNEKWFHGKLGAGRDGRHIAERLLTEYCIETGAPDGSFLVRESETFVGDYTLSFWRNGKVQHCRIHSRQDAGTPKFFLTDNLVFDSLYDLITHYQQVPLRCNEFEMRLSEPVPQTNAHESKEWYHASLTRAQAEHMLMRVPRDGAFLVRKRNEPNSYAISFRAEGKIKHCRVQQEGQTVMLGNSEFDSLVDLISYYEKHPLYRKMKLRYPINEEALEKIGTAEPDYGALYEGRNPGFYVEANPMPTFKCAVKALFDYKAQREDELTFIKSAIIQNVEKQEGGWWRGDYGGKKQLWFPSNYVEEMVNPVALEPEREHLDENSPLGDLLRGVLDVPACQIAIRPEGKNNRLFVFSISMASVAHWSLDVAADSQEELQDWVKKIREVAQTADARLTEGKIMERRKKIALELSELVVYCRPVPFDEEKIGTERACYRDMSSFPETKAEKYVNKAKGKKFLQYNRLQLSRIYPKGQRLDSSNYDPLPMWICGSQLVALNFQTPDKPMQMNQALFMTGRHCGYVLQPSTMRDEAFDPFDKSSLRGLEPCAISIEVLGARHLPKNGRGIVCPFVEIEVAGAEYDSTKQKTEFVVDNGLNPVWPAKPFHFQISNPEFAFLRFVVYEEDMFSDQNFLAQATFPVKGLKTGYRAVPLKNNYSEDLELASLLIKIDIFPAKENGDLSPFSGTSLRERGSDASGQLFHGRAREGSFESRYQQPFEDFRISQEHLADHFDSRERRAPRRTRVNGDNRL
# VIM-2 inhibitor = VIM-2 metallo-beta-lactamase inhibitors, primary screen, biochemical, epi-absorbance readout, Pseudomonas aeruginosa enzyme; inhibition, % at 5.6 µM; purified VIM-2, nitrocefin hydrolysis, epi-absorbance fluorescence; 0.89% of 290,000 active;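 active = inhibition above the mean of all tested compounds plus 3 SD, cutoff set per screening run, cut at about 7.5% in these data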;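 also: red hydrolysis product quenches plate fluorescence so inhibitors raise well fluorescence; 0% = enzyme with DMSO and 100% = DMSO without enzyme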
# IMP-1 inh = IMP-1 metallo-beta-lactamase inhibitors, primary screen, biochemical, epi-absorbance readout, Pseudomonas aeruginosa enzyme; metallo-beta-lactamase IMP-1 (Pseudomonas aeruginosa); purified IMP-1, nitrocefin hydrolysis, epi-absorbance fluorescence; inhibition, % at 5.6 µM; 0.45% of 290,000 active;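 active = inhibition above the mean plus 3 SD of all compounds in the same screening run, cut at about 4.5% in these data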;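 also: 0% = IMP-1 with DMSO and 100% = DMSO wells lacking enzyme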
#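 System – purified recombinant IMP-1 beta-lactamase · Input – IMP-1 dispensed at 0.2 nM · Timing – 15 min preincubation plus 25 min reaction at 25 °C · Signal – Epi-absorbance fluorescence, 480 nm excitation, 530 nm emission · Measure – percent IMP-1 inhibition derived from blank-referenced optical density · Controls – Enzyme-plus-DMSO low control, enzyme-free DMSO high control · Replication – singlicate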
# PLC-beta3 inh = human PLC-beta3 inhibitors, primary screen, biochemical, fluorescence | 1-phosphatidylinositol 4,5-bisphosphate phosphodiesterase beta-3 (Homo sapiens), Q01970 | Purified PLC-beta3, fluorogenic substrate | inhibition, % at 12.2 µM | 0.18% of 370,000 active | AID 720704, 2013; in the data active = inhibition above about 11%;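 also: 0% = median of compound wells on plate and 100% = full blocker control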
# * = called active by the depositor; i = inactive; nt = not tested or not shown.
SMILES,PvdQ acylase,PLC-gamma1 inh,VIM-2 inhibitor,IMP-1 inh,PLC-beta3 inh
COC(=O)[C@]12C[C@H](CC(=O)NCc3cccs3)C(=O)N(Cc3cccc4ccccc34)C1=C[C@H](C1CCCC1)O[C@@H]2C,nt,0.8,nt,nt,2.6
Cc1cc(Nc2ccc(F)cc2)n2nc(C)nc2n1,-4.1,-0.4,9.7*,2.0,0.3
Cc1ccccc1NC(=O)Cc1nc(COC(=O)COc2cccc(C)c2C)cs1,-6.6,11.7*,nt,nt,-10.5
COP(=O)(O)CCOCCC(CC(C)C)NC(=O)OCc1ccccc1 (centres undefined),nt,3.2,nt,nt,1.5
Cc1ccc(S(=O)(=O)N2CCC(=O)N(C(COCc3cccc(Cl)c3)C(C)C)CC2)cc1 (centres undefined),-3.0,-2.0,-3.8,-1.6,-0.1
Cc1c(C)c2ccc(OCC(=O)NC3CCN(Cc4ccccc4)CC3)cc2oc1=O,-13.8,-75.5,12.0*,-3.2,-110.2
O=C(NC1CCCC1)C(c1ccncc1)N(C(=O)c1csnn1)c1ccccc1 (centres undefined),0.3,-0.1,-1.8,-1.2,-11.5
O=C(NCCc1ccccn1)c1ccc2c(c1)ncn2C1CCCCC1,nt,0.5,nt,nt,1.0
O=C(NCCc1ccccc1)OCc1cn(Cc2ccccc2C(F)(F)F)nn1,nt,-1.6,nt,nt,-3.0
C=CCNC(=O)CN1CCC(c2nc3ccccc3[nH]2)CC1,-2.6,2.6,-1.7,-2.0,-7.0
N#CC(C#N)=C1NC(N)=C(C#N)C(c2ccccc2)=C1C#N,-6.4,i,-1.7,22.7*,i
Nc1c(/C=C2/C=CC(=O)C(O)=C2)c(=O)nc2sc(CC(=O)N3CCCCC3)nn12,-3.8,-30.7,11.3*,-5.7,-53.5
CCCS(=O)(=O)N1CCCC(C(=O)NCC2CCCO2)C1 (centres undefined),-12.6,5.5,-4.3,4.9*,5.9
CCn1c2nc(SCCN3CCOCC3)nnc2c2cc(C)cc(C)c21,-1.7,-0.5,12.1*,-3.5,-12.6
COC(=O)c1c(C(=O)OC)c(-c2ccc(C)cc2)n2c1CCC2,-13.4,3.9,-1.8,-3.0,3.2
Cc1cccn2c(=O)c3cc(S(=O)(=O)c4ccccc4)c(=N)n(Cc4cccnc4)c3nc12,-13.0,-10.4,10.2*,-2.2,-27.7
COc1ccc(NC(=O)NCCCN2CCN(c3ccc(F)cc3)CC2)cc1OC,nt,-1.1,nt,nt,-3.2
CCOc1ccc(-c2cn3ccccc3n2)cc1,49.9*,-31.3,0.1,0.5,-58.1
Clc1ccc2nc3c4ccccc4cnn3c2c1,33.3*,-45.4,1.7,-2.2,-52.4
O=C(O)/C(=C\c1ccccc1OC(F)F)c1ccc(-c2ccccc2)cc1,-13.9,-17.5,-1.8,7.3*,-37.9
O=C1NC(=O)/C(=C\c2ccc(O)cc2O)S1,-8.8,-10.2,2.4,6.0*,-20.2
CCCN1C(=O)/C(=C2\SC(=S)N(c3c(C)n(C)n(-c4ccccc4)c3=O)C2=O)c2ccccc21,nt,nt,-0.1,0.6,nt
CC1CCN(c2ccccc2NC(=S)NC(=O)C(C)(C)C)CC1,-15.9,1.6,-0.3,6.3*,4.3
O=[N+]([O-])c1nn(-c2ccc3c(c2)OCCO3)n(O)c1=Nc1ccc(Cl)cc1,-9.5,-0.4,1.4,0.0,-0.7
O=C(CSc1nnnn1-c1ccc(F)cc1)Nc1nc2ccccc2s1,-7.3,3.5,-2.2,4.7*,2.0
SMILES,PvdQ acylase,PLC-gamma1 inh,VIM-2 inhibitor,IMP-1 inh,PLC-beta3 inh
O=C1C=CC2=C3c4cc(O)c(O)cc4CC3(O)COC2=C1O (centres undefined),11.1,16.3*,nt,nt,5.8
Cc1nn2c(-c3cccc(NC(=O)c4ccco4)c3)nnc2c2ccccc12,1.0,-10.1,9.8*,3.3,-15.3
COC(=O)c1ccc(=O)c2nc3/c(=C/O)c(O)cc(=O)c3[nH]c12,6.2,10.9*,17.6*,2.5,7.9
CC(=O)c1ccc(NCCCN2CCC(C(O)(c3ccccc3)c3ccccc3)CC2)cc1,nt,5.9,nt,nt,6.2
CN1CCN(C(=O)c2ccc3c(Cl)c4c(nc3c2)CCCC4)CC1,4.7,1.7,10.8*,0.8,-7.0
CCCc1cc(=O)oc2c(C)c(OCC(=O)NCCCN3CCOCC3)ccc12,-25.3,-4.0,4.6,-2.7,-23.1
COCC(=O)N1CCCC(N(C)CCc2ccc(OC)c(OC)c2)C1 (centres undefined),-4.3,-2.4,-2.2,8.0*,-3.7
CCOC1=CC(=O)OC(c2ccccc2)C1 (centres undefined),80.8*,1.0,nt,nt,1.4
O=C(Cc1ccc(-n2c(=O)c3ccccc3n(Cc3ccccc3Cl)c2=O)cc1)NCC1CCCO1 (centres undefined),-2.9,-2.5,-0.6,4.8*,-11.7
CCCC(C)(C)NC(=O)CCCCC(=O)NC(C)(C)CCC,-11.5,1.4,-2.3,-0.3,1.1
CCN(CC)c1ccc2nc3ccccc3[n+](CC)c2c1,-13.4,nt,11.3*,-9.2,nt
CCCCNC(=O)C[C@H]1C[C@@]2(C(=O)OC)C(=C[C@H](C(C)(C)C)O[C@@H]2C)N(CCc2ccc(OC)c(OC)c2)C1=O,nt,0.3,nt,nt,2.6
NC(=O)c1c(N)[nH]c(C(=O)c2ccccc2)c1-c1ccccc1C(F)(F)F,nt,-15.1,nt,nt,-29.3
Cc1cc(C)nc(N2CCN(C(=O)CSc3nc4ccccc4nc3N3CC(C)OC(C)C3)CC2)n1 (centres undefined),nt,-2.5,nt,nt,-3.2
O=[N+]([O-])c1cc(Cc2ccccc2)cc(C=Nc2ccc(N3CCOCC3)cc2)c1O,-4.4,nt,-3.8,8.8*,nt
O=C(O)C1=NN(c2cc(Cl)c(S(=O)(=O)O)cc2Cl)C(=O)C1,6.6,14.8*,nt,nt,1.0
Cc1ccc2c(CN3CCCCC3)cc(=O)oc2c1C,-17.5,-7.7,0.1,-2.6,-8.8
CCC1(N(C(C)=O)c2ccc(OC)cc2)C(=O)c2ccccc2C1=O,-4.5,-4.4,-0.3,21.1*,0.3
Cc1cccc2cc(C#N)c(NCCCn3ccnc3)nc12,-6.8,-97.3,0.8,-0.5,-150.4
COC(=O)[C@]12C[C@H](CC(=O)NCCCN3CCCC3=O)C(=O)N(Cc3cccc4ccccc34)C1=C[C@H](C(C)(C)C)O[C@@H]2C,nt,-1.2,nt,nt,0.1
CSc1nc(N(CCO)CCO)c2sc3nc(-c4ccco4)c4c(c3c2n1)CCC4,-14.0,-209.0,1.4,12.4*,-254.6
COc1ccc2c(c1)[C@]1(C(=O)N2C)C2=C(CCCC2=O)Oc2cc(C)oc(=O)c21,nt,4.8,nt,nt,3.5
Cc1cc(=O)oc2cc(OCC(=O)NC3CCN(Cc4ccccc4)CC3)ccc12,7.9,-9.7,4.0,-2.3,-16.1
Cc1ccc(C)c2nc3sc(C(=O)O)cc3cc12,-7.7,-69.6,9.6*,-3.6,-83.6
O=[N+]([O-])c1ccccc1CNC1CCCCCC1,12.8,2.0,0.9,-1.1,2.9
Fc1ccccc1-c1nnc2ccc3ccccc3n12,-10.5,1.9,-1.6,4.8*,-5.2
O=C(Nc1c(-c2ccc(F)cc2)nc2ncccn12)C1CC1,nt,i,nt,nt,i
O=c1c2ccccc2nc(-c2ccco2)n1CCCn1ccnc1,-12.8,-1.4,8.1*,-2.9,2.3
